According to ChEMBL document CHEMBL1275246 (Bioorg Med Chem, 2010):

Key:
[1] = target: D(3) dopamine receptor (Rattus norvegicus) (UniProt P19020); test: Displacement of [3H]N-methylspiperone from rat cloned dopamine D3 receptor
[2] = target: Alpha-2A adrenergic receptor (Homo sapiens) (UniProt P08913); test: Displacement of [3H]clonidine from human cloned adrenergic alpha-2a receptor
[3] = target: 5-hydroxytryptamine receptor 1D (Homo sapiens) (UniProt P28221); test: Displacement of [3H][…] from human cloned 5HT1D receptor
[4] = target: 5-hydroxytryptamine receptor 1B (Homo sapiens) (UniProt P28222); test: Displacement of [3H][…] from human cloned 5HT1B receptor
[5] = target: Muscarinic acetylcholine receptor M2 (Homo sapiens) (UniProt P08172); test: Displacement of [3H]QNB from human cloned muscarinic M2 receptor
[6] = target: Alpha-1B adrenergic receptor (Homo sapiens) (UniProt P35368); test: Displacement of [3H]prazosin from human cloned adrenergic Alpha-1B receptor
[7] = Biodistribution in iv dosed baboon heart by dynamic PET imaging analysis; type: ADME, organism-based; details: papio anubis, in vivo
Method in brief: (§1)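 Female Papio anubis baboons; ketamine 10 mg/kg i.m. induction, then O2/N2O/isoflurane (1–4%). Radiotracer given through a radial arm vein catheter. Dynamic 3D PET over 90 min (55 frames), brain or torso in field of view. Regions of interest drawn on summed images give time-activity curves as decay-corrected %injected dose/cc.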

[8] = target: Muscarinic acetylcholine receptor M4 (Homo sapiens) (UniProt P08173); test: Displacement of [3H]QNB from human cloned muscarinic M4 receptor
[9] = target: Sodium-dependent noradrenaline transporter (Homo sapiens) (UniProt P23975); test: Displacement of [3H]nisoxetine from human cloned NET
[10] = target: Histamine H2 receptor (Homo sapiens) (UniProt P25021); test: Displacement of [3H]Tiotidine from human cloned histamine H2 receptor
[11] = target: 5-hydroxytryptamine receptor 3A (Homo sapiens) (UniProt P46098); test: Displacement of [3H]LY278584 from human cloned 5HT3 receptor
[12] = target: Prostaglandin E2 receptor EP4 subtype (Homo sapiens) (UniProt P35408); test: Displacement of [3H]PGE2 from human cloned EP4 receptor
[13] = target: Prostaglandin E2 receptor EP3 subtype (Homo sapiens) (UniProt P43115); test: Displacement of [3H]PGE2 from human cloned EP3 receptor
[14] = target: 5-hydroxytryptamine receptor 1A (Homo sapiens) (UniProt P08908); test: Displacement of [3H]8-OH-DPAT from human cloned 5HT1A receptor
[15] = target: 5-hydroxytryptamine receptor 5A (Homo sapiens) (UniProt P47898); test: Displacement of [3H]LSD from human cloned 5HT5A receptor
[16] = target: D(2) dopamine receptor (Homo sapiens) (UniProt P14416); test: Displacement of [3H]N-methylspiperone from human cloned dopamine D2 receptor
[17] = Biodistribution in iv dosed baboon heart by dynamic PET imaging analysis in presence of metergoline; type: ADME, organism-based; details: papio anubis, in vivo
Method in brief: (§2)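 Baboons anesthetized (ketamine i.m., then isoflurane/N2O/O2). […] Dynamic 3D PET for 90 min, brain or torso in view. Region time-activity curves as decay-corrected %ID/cc.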

[18] = target: Alpha-2C adrenergic receptor (Homo sapiens) (UniProt P18825); test: Displacement of [3H]clonidine from human cloned adrenergic alpha2c receptor
[19] = target: Alpha-1A adrenergic receptor (Homo sapiens) (UniProt P35348); test: Displacement of [3H]prazosin from human cloned adrenergic alpha1A receptor
[20] = target: Delta-type opioid receptor (Homo sapiens) (UniProt P41143); test: Displacement of [3H]DADLE from human cloned delta opioid receptor
[21] = target: Kappa-type opioid receptor (Rattus norvegicus) (UniProt P34975); test: Displacement of [3H]U69593 from rat cloned kappa opioid receptor
[22] = target: D(4) dopamine receptor (Homo sapiens) (UniProt P21917); test: Displacement of [3H]N-methylspiperone from human cloned dopamine D4 receptor
[23] = target: D(1A) dopamine receptor (Homo sapiens) (UniProt P21728); test: Displacement of [3H][…] from human cloned dopamine D1 receptor
[24] = target: 5-hydroxytryptamine receptor 2B (Homo sapiens) (UniProt P41595); test: Displacement of [3H]LSD from human cloned 5HT2B receptor
[25] = target: 5-hydroxytryptamine receptor 1E (Homo sapiens) (UniProt P28566); test: Displacement of [3H]5-HT from human cloned 5HT1E receptor
[26] = target: 5-hydroxytryptamine receptor 4 (Homo sapiens) (UniProt Q13639); test: Binding affinity to human cloned 5HT4 receptor
[27] = target: 5-hydroxytryptamine receptor 2C (Rattus norvegicus) (UniProt P08909); test: Displacement of [3H]Mesulergine from rat cloned 5HT2C receptor
[28] = target: Histamine H4 receptor (Homo sapiens) (UniProt Q9H3N8); test: Displacement of [3H]histamine from human cloned histamine H4 receptor
[29] = Drug uptake in iv dosed baboon occipital cortex in presence of metergoline; type: ADME, organism-based; details: papio anubis, in vivo; method in brief: as §2
[30] = Plasma protein binding in baboon after 10 mins; type: ADME, cell-free; details: papio anubis, read-out: PPB
Method in brief: (§3)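 Radiotracer in saline added to pooled baboon plasma (from ≥4 animals). Mixed by inversion, incubated 10 min at room temperature. Total activity sampled. Plasma then centrifuged 10 min through a Centrifree ultrafiltration unit and filtrate counted. %unbound = filtrate activity ×100/total activity.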

[31] = Drug uptake in iv dosed baboon frontal cortex in presence of metergoline; type: ADME, organism-based; details: papio anubis, in vivo; method in brief: as §2
[32] = Drug uptake in iv dosed baboon occipital cortex in presence of citalopram; type: ADME, organism-based; details: papio anubis, in vivo
Method in brief: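 Citalopram-HBr 5.0 mg/kg (as free base) in 10 mL saline, filter-sterilized, i.v. bolus 20 min before radiotracer in anesthetized baboons. 90-min dynamic 3D brain PET. Region time-activity curves as decay-corrected %ID/cc.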

[33] = Biodistribution in iv dosed baboon gall bladder by dynamic PET imaging analysis; type: ADME, organism-based; details: papio anubis, in vivo; method in brief: as §1
[34] = Lipophilicity, log D of compound in phosphate buffer solution at pH 7.4; type: physicochemical
Method in brief: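 Formulated radiotracer partitioned between octanol and phosphate buffer pH 7.4: vortexed 2 min, centrifuged 2 min. Octanol layer serially re-extracted with fresh buffer to give six sample sets, each phase well-counted. logD = log(decay-corrected octanol activity ×10/decay-corrected buffer activity) for each set.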

Brain = test: Biodistribution in iv dosed baboon brain after 2 to 10 mins by PET imaging analysis; type: ADME, organism-based; details: papio anubis, in vivo; method in brief: as §1
[35] = Fraction unbound in baboon plasma after 10 mins; type: ADME, cell-free; details: papio anubis; method in brief: as §3
[36] = Drug uptake in iv dosed baboon occipital cortex in presence of altanserin; type: ADME, organism-based; details: papio anubis, in vivo
Method in brief: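 Baboon pretreated with altanserin 0.5 mg/kg, dissolved in 2% HCl in EtOH, diluted with saline to 30 mL, filter-sterilized (final pH ~5.5). Given 15 min before i.v. radiotracer. Anesthetized animal (ketamine, then isoflurane). 90-min dynamic 3D brain PET; region curves as decay-corrected %ID/cc.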

Sequence of 5-hydroxytryptamine receptor 1A (Homo sapiens) (P08908 whole entry): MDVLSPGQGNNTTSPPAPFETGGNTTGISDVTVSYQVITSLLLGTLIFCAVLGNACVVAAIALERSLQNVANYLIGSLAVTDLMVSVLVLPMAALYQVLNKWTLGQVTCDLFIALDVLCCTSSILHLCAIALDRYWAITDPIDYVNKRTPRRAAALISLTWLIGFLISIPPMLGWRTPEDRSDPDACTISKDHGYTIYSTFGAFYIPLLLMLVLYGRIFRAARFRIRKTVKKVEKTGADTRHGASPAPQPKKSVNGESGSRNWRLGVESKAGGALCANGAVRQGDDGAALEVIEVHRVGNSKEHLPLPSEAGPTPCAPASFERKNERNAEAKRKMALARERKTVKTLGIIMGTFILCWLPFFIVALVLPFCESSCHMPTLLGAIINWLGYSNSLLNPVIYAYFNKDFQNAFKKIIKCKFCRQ
Sequence of Histamine H2 receptor (Homo sapiens) (P25021 whole entry): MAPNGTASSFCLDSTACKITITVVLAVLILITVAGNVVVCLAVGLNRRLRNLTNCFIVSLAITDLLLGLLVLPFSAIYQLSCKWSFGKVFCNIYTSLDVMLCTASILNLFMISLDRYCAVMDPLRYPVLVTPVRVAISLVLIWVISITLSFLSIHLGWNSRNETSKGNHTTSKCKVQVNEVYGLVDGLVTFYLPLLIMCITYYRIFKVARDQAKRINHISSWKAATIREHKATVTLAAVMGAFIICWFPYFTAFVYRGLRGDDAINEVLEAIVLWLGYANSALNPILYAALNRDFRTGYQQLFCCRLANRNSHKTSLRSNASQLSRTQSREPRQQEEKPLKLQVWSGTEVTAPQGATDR
Sequence of 5-hydroxytryptamine receptor 4 (Homo sapiens) (Q13639 whole entry): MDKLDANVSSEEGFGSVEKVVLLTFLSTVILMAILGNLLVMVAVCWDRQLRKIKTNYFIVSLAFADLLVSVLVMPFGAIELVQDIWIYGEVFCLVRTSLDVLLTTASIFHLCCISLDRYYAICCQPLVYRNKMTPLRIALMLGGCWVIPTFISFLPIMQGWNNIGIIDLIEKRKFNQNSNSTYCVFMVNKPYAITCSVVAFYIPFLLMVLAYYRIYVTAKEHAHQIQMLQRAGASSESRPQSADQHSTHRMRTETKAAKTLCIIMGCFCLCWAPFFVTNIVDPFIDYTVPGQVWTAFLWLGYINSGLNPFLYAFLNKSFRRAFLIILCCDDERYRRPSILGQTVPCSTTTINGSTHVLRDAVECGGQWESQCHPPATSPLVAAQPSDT
Sequence of Prostaglandin E2 receptor EP4 subtype (Homo sapiens) (P35408 whole entry): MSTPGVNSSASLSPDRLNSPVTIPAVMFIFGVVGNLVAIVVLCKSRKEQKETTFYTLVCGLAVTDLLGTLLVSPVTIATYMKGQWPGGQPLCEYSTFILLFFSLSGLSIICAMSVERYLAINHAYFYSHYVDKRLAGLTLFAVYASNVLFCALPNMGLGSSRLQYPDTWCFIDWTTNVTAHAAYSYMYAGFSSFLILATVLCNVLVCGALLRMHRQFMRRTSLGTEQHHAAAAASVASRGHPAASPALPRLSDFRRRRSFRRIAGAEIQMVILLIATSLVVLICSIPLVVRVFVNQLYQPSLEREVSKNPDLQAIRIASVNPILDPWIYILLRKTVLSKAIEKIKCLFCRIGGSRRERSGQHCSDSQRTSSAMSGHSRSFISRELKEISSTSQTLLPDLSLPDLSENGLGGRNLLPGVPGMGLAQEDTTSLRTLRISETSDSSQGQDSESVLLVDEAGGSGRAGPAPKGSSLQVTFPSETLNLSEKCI
Sequence of Delta-type opioid receptor (Homo sapiens) (P41143 whole entry): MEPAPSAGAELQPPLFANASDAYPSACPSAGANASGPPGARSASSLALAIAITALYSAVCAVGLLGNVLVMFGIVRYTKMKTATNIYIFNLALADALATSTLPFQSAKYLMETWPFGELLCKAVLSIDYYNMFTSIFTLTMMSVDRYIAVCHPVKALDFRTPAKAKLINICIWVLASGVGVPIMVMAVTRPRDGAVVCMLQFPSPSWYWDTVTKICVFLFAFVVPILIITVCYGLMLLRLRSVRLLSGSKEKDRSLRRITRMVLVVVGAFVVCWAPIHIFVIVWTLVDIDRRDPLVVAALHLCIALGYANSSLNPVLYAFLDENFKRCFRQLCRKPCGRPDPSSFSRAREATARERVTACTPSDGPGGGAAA
Sequence of D(4) dopamine receptor (Homo sapiens) (P21917 whole entry): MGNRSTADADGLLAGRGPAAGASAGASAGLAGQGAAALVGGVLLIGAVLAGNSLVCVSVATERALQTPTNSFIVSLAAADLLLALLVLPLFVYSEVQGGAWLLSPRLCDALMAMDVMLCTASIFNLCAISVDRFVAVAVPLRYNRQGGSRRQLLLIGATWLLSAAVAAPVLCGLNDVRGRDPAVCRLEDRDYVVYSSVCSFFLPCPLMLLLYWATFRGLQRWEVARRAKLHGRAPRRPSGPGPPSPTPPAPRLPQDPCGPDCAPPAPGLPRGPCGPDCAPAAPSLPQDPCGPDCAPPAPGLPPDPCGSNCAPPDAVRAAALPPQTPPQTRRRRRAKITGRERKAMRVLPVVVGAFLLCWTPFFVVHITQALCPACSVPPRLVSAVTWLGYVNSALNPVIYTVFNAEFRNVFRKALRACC
Sequence of 5-hydroxytryptamine receptor 1D (Homo sapiens) (P28221 whole entry): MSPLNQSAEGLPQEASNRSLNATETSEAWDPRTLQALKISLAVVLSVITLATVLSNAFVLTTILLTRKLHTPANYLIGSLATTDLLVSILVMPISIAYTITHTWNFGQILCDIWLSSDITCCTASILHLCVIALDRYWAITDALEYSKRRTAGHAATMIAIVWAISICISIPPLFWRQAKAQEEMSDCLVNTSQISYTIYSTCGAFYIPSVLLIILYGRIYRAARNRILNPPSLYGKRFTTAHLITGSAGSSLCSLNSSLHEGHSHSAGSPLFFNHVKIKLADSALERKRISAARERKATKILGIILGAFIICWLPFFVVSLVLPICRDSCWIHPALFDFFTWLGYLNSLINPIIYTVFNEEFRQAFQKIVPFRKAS
Sequence of 5-hydroxytryptamine receptor 2B (Homo sapiens) (P41595 whole entry): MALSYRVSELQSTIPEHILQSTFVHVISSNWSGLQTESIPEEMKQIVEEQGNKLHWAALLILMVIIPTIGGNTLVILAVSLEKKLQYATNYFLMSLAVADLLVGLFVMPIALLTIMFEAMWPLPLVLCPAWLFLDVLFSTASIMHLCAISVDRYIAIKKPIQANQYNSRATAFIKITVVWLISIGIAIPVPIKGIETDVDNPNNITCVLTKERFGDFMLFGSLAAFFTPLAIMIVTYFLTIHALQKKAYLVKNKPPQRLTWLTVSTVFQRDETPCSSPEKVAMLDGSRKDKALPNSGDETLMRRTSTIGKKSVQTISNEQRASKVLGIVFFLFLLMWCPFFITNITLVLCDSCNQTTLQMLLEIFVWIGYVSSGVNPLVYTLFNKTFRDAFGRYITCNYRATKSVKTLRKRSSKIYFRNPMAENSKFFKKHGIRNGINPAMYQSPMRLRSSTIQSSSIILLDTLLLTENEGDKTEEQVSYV
Sequence of 5-hydroxytryptamine receptor 1E (Homo sapiens) (P28566 whole entry): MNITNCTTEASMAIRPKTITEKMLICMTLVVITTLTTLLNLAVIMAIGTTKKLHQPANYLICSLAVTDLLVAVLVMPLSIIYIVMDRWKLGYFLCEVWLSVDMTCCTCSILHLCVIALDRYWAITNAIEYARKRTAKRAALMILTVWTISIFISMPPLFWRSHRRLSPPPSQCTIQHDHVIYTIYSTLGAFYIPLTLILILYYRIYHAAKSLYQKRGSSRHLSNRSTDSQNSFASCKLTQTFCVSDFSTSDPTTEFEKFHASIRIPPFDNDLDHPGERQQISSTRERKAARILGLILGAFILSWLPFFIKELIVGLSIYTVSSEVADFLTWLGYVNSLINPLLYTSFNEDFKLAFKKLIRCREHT
Sequence of Alpha-2C adrenergic receptor (Homo sapiens) (P18825 whole entry): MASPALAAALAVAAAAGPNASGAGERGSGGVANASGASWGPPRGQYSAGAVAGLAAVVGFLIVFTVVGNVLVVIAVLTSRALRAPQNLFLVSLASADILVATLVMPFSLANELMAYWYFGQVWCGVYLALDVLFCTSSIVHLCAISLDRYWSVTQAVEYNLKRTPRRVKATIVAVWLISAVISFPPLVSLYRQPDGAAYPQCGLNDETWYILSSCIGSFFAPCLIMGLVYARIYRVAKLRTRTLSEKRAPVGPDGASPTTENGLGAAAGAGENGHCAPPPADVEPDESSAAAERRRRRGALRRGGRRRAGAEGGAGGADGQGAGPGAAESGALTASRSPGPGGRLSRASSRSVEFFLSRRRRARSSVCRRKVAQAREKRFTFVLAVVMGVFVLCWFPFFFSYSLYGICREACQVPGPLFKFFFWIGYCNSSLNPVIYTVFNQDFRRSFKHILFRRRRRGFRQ
Sequence of Histamine H4 receptor (Homo sapiens) (Q9H3N8 whole entry): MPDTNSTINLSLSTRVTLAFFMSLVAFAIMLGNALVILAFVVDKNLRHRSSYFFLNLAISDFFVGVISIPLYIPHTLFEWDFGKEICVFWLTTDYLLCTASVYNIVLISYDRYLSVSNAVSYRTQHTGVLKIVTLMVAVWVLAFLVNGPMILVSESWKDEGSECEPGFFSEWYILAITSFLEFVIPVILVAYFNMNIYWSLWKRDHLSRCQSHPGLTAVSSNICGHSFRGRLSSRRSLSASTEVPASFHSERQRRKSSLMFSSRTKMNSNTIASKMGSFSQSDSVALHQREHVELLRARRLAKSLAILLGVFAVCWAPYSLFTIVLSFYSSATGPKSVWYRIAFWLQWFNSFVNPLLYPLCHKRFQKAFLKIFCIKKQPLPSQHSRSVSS
Sequence of Kappa-type opioid receptor (Rattus norvegicus) (P34975 whole entry): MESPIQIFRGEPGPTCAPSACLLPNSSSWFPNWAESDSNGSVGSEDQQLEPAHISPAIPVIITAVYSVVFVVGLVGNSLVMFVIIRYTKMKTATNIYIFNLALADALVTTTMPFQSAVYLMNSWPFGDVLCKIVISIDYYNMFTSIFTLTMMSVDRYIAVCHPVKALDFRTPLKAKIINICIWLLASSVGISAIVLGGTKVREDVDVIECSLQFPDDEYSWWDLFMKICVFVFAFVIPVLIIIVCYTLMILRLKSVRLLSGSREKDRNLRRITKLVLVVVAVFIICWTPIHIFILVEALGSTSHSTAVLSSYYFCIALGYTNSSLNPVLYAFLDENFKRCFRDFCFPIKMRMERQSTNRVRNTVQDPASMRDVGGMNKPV

Structure (SMILES): CN1C[C@H](CNC(=O)OCc2ccccc2)C[C@@H]2c3cccc4c3c(cn4C)C[C@H]21 [METERGOLINE]
- Activity [1]: 14 nM
- Activity [2]: 31 nM
- Activity [3]: 0.9 nM
- Activity [4]: 28 nM
- Activity [5]: 17.7 nM
- Activity [6]: 123 nM
- Drug uptake [7]: Active
- Activity [8]: 36.9 nM
- Activity [9]: 1130 nM
- Activity [10]: 104 nM
- Activity [11]: > 10 µM
- Activity [12]: 15.2 nM
- Activity [13]: 21.7 nM
- Activity [14]: 10 nM
- Activity [15]: 562 nM
- Activity [16]: 74 nM
- Drug uptake [17]: Active
- Activity [18]: 30 nM
- Activity [19]: 30 nM
- Activity [20]: 18.9 nM
- Activity [21]: 63.2 nM
- Activity [22]: 4.9 nM
- Activity [23]: 9 nM
- Activity [24]: 2.6 nM
- Activity [25]: 1660 nM
- Activity [26]: 1270 nM
- Activity [27]: 9.5 nM
- Activity [28]: 12.7 nM

Structure (SMILES): CN1C[C@H](CN[11C](=O)OCc2ccccc2)C[C@@H]2c3cccc4c3c(cn4C)C[C@H]21 [[11C]-METERGOLINE]
- Drug uptake [29]: Not Active
- fraction unbound at 10 min [30]: < 0.01
- Drug uptake [31]: Not Active
- Drug uptake [32]: Active
- Drug uptake [33]: 0.3 %ID
- logD [34]: 3.3
- Drug uptake (Brain): 0.01 %ID
- Fu [35]: 0.55%
- Drug uptake [36]: Not Active
